Published values collected from several papers.

CC(C)n1cc(C#N)c2cc(-n3cc(C(=O)O)cn3)ccc21
Tmax (human; plasma; oral; 25 mg; single dose, fasted, healthy volunteers): 2.3 h

Cn1cc(-c2ccc(S(=O)(=O)[C@@H]3C[C@@H](C(=O)NC4(C#N)CC4)N(C(=O)C4(C(F)(F)F)CC4)C3)c(C(F)(F)F)c2)cn1
Tmax (human; plasma; oral; 600 mg; single dose, fasted, healthy volunteers): 3.5 h

C=CC(=O)N(C)CCOc1c(N)ncnc1-c1cc(F)cc(NC(=O)c2ccc(C3CC3)cc2F)c1C
Tmax (human; blood; oral; 60 mg; single dose, healthy volunteers): 1.01 h

CC(C)(Sc1ccncc1-c1ccc(C#N)c2ccccc12)C(=O)O
Tmax (male human; plasma; oral; 5 mg; single dose, fed, healthy volunteers): 1.25 h

C[C@@H](Nc1cc(F)cc(F)c1)c1cc(C(=O)N(C)C)cc2c(=O)cc(N3CCOCC3)oc12
Tmax (human; plasma; oral; 30 mg; single dose, patients): 2 h

COc1cc(N2CCC(N3CCN(C)CC3)CC2)ccc1Nc1ncnc(Nc2ccccc2S(=O)(=O)C(C)C)n1
Tmax (human; plasma; oral; 325 mg; multiple doses, patients): 3.75 h

COc1ccc([C@@H]2CN(C(=O)[C@@H](O)CO)C[C@@]2(C)[C@@H](C)O)cc1OC1CN(c2ccc(C)cn2)C1
Tmax (human; plasma; oral; 40 mg; single dose, healthy volunteers): 3.88 h

CC(C)(O)c1ccccc1-c1ccc2[nH]c(/C=C/c3ccc(C(F)(F)F)cc3)nc2c1
Tmax (male human; plasma; oral; 120 mg; single dose, fasted): 3 h

CCc1nc2c(C)cc(N3CCN(CC(=O)N4CC(O)C4)CC3)cn2c1N(C)c1nc(-c2ccc(F)cc2)c(C#N)s1
Tmax (human; plasma; intravenous; 0.1 mg; fasted, healthy volunteers): 0 h
